Source: PubChem
Scp1 inh: blocks human Scp-1 phosphatase activity; Q9GZU7; Recombinant Scp1, phosphopeptide, malachite green phosphate absorbance; inhibition, % at 20 µM; 0.88% of 340,000 active;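 active = inhibition above about 50% at 20 µM, limit read from the data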;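 also: plate controls were DMSO wells with enzyme for no effect and wells lacking enzyme for full effect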
Target sequence (Q9GZU7 76-261 limits assumed): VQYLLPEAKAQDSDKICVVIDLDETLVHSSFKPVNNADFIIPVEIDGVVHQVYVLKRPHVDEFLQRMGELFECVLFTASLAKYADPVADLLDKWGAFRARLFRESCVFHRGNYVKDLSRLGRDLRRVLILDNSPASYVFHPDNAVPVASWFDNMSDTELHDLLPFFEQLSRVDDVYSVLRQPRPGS
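Assay system: SCP-1 catalytic fragment, aa 76-261 | Buffer or medium: Tris acetate buffer pH 5.5 with MgCl2 and Tween-20 | Compound: One concentration, 20 µM, with 1.0% DMSO | Also added: Phospho 17-mer peptide substrate | Signal: Absorbance at 630 nm | Incubation: 45 min enzyme reaction at room temperature | Measure: % inhibition of SCP-1 phosphate liberation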
NadD inh: NadD (S. aureus) enzyme inhibition; purified NadD enzyme, colorimetric absorbance read-out; inhibition, % at 20 µM; 0.78% of 360,000 active; in the data active = inhibition above about 26%
STEP inh: blocks human striatal-enriched tyrosine phosphatase. 0.25% of 360,000 active. inhibition, % at 20 µM. recombinant STEP, OMFP fluorogenic substrate, fluorescence. AID 588621;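 active = inhibition at 20 µM, scaled per plate between control wells, above about 37%, limit read from the data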;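 also: 0% = DMSO with enzyme and substrate and 100% = substrate only without enzyme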
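material = STEP tyrosine phosphatase | reagent = fluorogenic phosphatase substrate OMFP at 25 µM final | doses = single compound dose of 20 µM, 1% DMSO final | schedule = 20 min reaction, room temperature, in the dark | measured by = fluorescence, 480/540 nm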
rCAG RNA binder: binds r(CAG) RNA repeats | r(CAG) RNA repeat, TO-PRO-1 dye displacement fluorescence | inhibition, % at 3 µM | 1.3% of 370,000 active | AID 651821;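 active = inhibition above the plate cutoff, the mean of all test compounds on that plate plus 3 SD, cut at about 35% in these data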;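 also: 0% = DMSO alone and 100% = 100 µM mitoxantrone as full dye displacement; higher means more dye released from RNA so lower well fluorescence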
LMPTP block: blocks human LMPTP phosphatase. inhibition, % at 20 µM. AID 651560. recombinant LMPTP-A, OMFP fluorogenic substrate, fluorescence intensity. 0.22% of 360,000 active;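 active = compounds that cut the enzyme signal by at least half of the control window in the single-dose screen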;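 also: plate controls were DMSO wells with enzyme plus substrate for no effect and substrate without enzyme for full effect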
Target sequence (P24666 whole entry, looked up): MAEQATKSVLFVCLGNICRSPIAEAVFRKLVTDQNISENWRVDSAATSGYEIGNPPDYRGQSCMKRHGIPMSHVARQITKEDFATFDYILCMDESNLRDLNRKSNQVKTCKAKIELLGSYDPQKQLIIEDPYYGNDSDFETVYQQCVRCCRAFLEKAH
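material = LMPTP-A | quantity = 0.625 nM enzyme | reagent = OMFP substrate, 400 µM final | buffer or medium = Bis-Tris pH 6.0, DTT, detergent | detection = endpoint fluorescence intensity from OMFP dephosphorylation | dosing = single 20 µM dose | read-out basis = % inhibition relative to no-enzyme and uninhibited control wells | control set = no-enzyme and uninhibited controls | timing = 50 min at room temperature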
Scp-1 conf: confirmation of human Scp-1 phosphatase inhibitors. shares compounds with Scp1 inh. recombinant SCP-1 catalytic domain, phosphate release, malachite green absorbance. inhibition, % at 20 µM. 61% of 2,500 active;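 also: plate controls were DMSO with enzyme for no effect and buffer wells lacking enzyme for full effect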
MG interference: colorimetric interference in Scp-1 counter-screen; shares compounds with Scp1 inh; Colorimetric interference counterscreen, malachite green absorbance 630 nm; apparent inhibition (interference), % at 20 µM; 2,500 tested, under 10 active; AID 540313;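 also: compounds added after enzyme reaction finished so only phosphate colour detection is probed; plate controls were DMSO wells with completed Scp-1 reaction for no effect and substrate wells lacking enzyme for full effect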
Scp-1 Tm shift: binds human Scp-1, shifting its melting temperature. shares compounds with Scp1 inh. Recombinant SCP1, Sypro Orange thermal shift Tm. thermal shift relative to vanadate control, % at 40 µM. 25% of 1,500 active;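 active = substances whose mean melting-temperature shift, as a percentage of the reference inhibitor's shift, reaches about 5.3%, limit read from the data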;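 also: 0% = Tm of DMSO wells and 100% = Tm with sodium orthovanadate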
Active calls of the source: *; . = no result shown. A selection: hits, their analogues and other compounds. The true share with any hit is near 2.6%.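 The calls were made as follows, unless noted: active = inhibition of at least 30% at 20 µM; inactive = the rest.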

SMILES	Scp1 inh	NadD inh	STEP inh	rCAG RNA binder	LMPTP block	Scp-1 conf	MG interference	others
Cc1noc(NS(=O)(=O)c2ccc(N/C=C\C(=O)c3ccccc3)cc2)c1C	-1	12	3	15	-1	.	.
O=C(CSc1nc2ccccc2nc1N1CCCCC1)N1CCN(S(=O)(=O)c2ccccc2)CC1	.	.	.	9	.	.	.
O=C1/C(=C\c2ccc(O)cc2)SC(=S)N1c1cccnc1	98*	31*	34	-5	25	16	-13
Cc1cc(C(=O)CSc2nnc(N)s2)c(C)n1Cc1ccco1	2	-5	-1	7	1	.	.
CCOC(=O)C1=CCN(S(=O)(=O)c2ccc(C)cc2)C1c1ccccc1 (stereo not drawn)	.	-13	2	0	2	.	.
O=C(O)c1cccc(N/N=C/c2ccc(OC(F)(F)F)cc2)c1	1	-2	5	8	1	.	.
COCCn1c(=N)c(C(=O)NCc2ccco2)cc2c(=O)n3ccccc3nc21	-5	0	0	6	2	.	.
CCOCCCN1CC(C(=O)NCCc2ccccc2)CC1=O (stereo not drawn)	-3	5	0	-3	0	-14	-16
COC(=O)[C@]12C[C@H](CC(=O)NCCc3ccccc3OC)C(=O)N(Cc3ccc4c(c3)OCO4)C1=C[C@H](C(C)C)O[C@@H]2C1CC1	.	.	.	7	.	.	.
Cc1ccc2c(c1)NC(=O)C(CC(=O)Nc1ccc(CN3CCC(C)CC3)cc1)O2 (stereo not drawn)	52*	-2	-4	.	1	-13	-7
Cc1cc(NC(=O)/C=C/c2ccccc2Cl)no1	-5	-5	-3	2	4	.	.
O=C(Nc1ccc(Cl)c(Cl)c1)C1CCN(c2ncccn2)CC1	.	.	.	0	.	.	.
COC(=O)N/N=C/c1ccc(OC(=O)/C=C/c2ccco2)cc1	56*	-5	6	1	5	9	-21
N#Cc1c(NC(=O)c2ccc(Cn3cc(Br)cn3)o2)sc2c1CCCCC2	5	-9	5	15	6	.	.
N#C/C(=C/c1ccc(OCc2ccc(C(=O)O)cc2)cc1)C(=O)Nc1ccccc1	71*	12	3	.	2	82*	-7	Scp-1 Tm shift=-9
COC(=O)c1cccc2c([N+](=O)[O-])c(NC(C)=O)cc(C(=O)OC)c12	.	.	.	1	.	.	.
Cc1cccc2cc(C(c3nnnn3C(C)(C)C)N(Cc3ccco3)CC3CCCO3)c(=O)[nH]c12 (stereo not drawn)	61*	17	3	3	18	53*	-7	Scp-1 Tm shift=-2
Cc1nc(NCc2ccco2)c2c3c(sc2n1)CCC3	4	-1	-4	0	1	.	.
Cc1ccc2nc(NC(=O)c3ccc(-c4nc5ccccc5s4)s3)sc2c1	98*	4	37	1	44	83*	-9	Scp-1 Tm shift=5
Cn1c(SCc2cc(=O)n3cc(Br)ccc3n2)nnc1C1COc2ccccc2O1 (stereo not drawn)	61*	4	3	12	0	41*	-21	Scp-1 Tm shift=-17
Cc1ccc(S(=O)(=O)CCC(=O)N2CCN(c3ccc([N+](=O)[O-])cc3)CC2)cc1	59*	0	2	-2	1	0	-8
O=C(c1cccc(C(F)(F)F)c1)N1CC[C@H]2[C@H](CCCN2Cc2ccccc2)C1	.	.	.	-1	.	.	.
O=C(NC(C(=O)N/N=C/c1ccccc1)c1n[nH]c(=O)c2ccccc12)c1ccccc1 (stereo not drawn)	0	5	2	2	-1	.	.
Cc1cc(OCC(=O)OCC(=O)N2c3ccccc3NC(=O)C2(C)C)ccc1Cl	60*	-1	-1	13	7	57*	-19	Scp-1 Tm shift=1
Fc1cc(F)cc(-c2c(-c3ccccc3)ncc3ccc(F)cc23)c1	85*	13	0	-4	4	38*	-13	Scp-1 Tm shift=-25
SMILES	Scp1 inh	NadD inh	STEP inh	rCAG RNA binder	LMPTP block	Scp-1 conf	MG interference	others
NNc1nc2c(F)cccc2s1	-8	-4	-3	33	0	.	.
COc1ccccc1NS(=O)(=O)c1ccc2[nH]c(=S)oc2c1	59*	1	-5	5	1	-7	-12
COc1cccc(C(=O)Nc2ccc(S(=O)(=O)Nc3onc(C)c3C)cc2)c1	-11	-2	1	16	-2	.	.
Cc1ccc(S(=O)(=O)N(C(=O)c2ccncc2)c2ccc(OC(=O)c3ccncc3)c3ccccc23)cc1	6	13	1	7	1	.	.
O=C(Cn1c2[n+](c3ccc(C(F)(F)F)cc31)CCCCC2)Nc1ccccc1	62*	22	-2	13	-2	-18	-10
O=C(O)/C=C/C(=O)Nc1ccc(NC(=O)c2ccccc2)c(Cl)c1	73*	2	3	4	2	1	-8
CS(=O)(=O)N(CC(=O)N1CCCCCC1)c1ccc(Cl)cc1	59*	4	0	-3	-3	0	-5
CCOC(=O)c1[nH]c(C)c(C(=O)NCc2ccco2)c1C	64*	-3	5	3	0	-8	-16
CCN1/C(=C2\C(=O)N(c3ccccc3)N=C2C)C=Cc2cc(C)ccc21	58*	4	2	0	-1	-14	-20
Cc1ccc(Cl)cc1NS(=O)(=O)c1ccccc1	-10	-3	0	4	0	.	.
Cc1cccc(NC(=O)Nc2ccccc2C(=O)N2CCCC2)c1	.	.	.	-1	.	.	.
CN(C)C(=O)COC(=O)c1ccc(S(=O)(=O)NCc2ccco2)cc1	75*	-7	5	1	-1	54*	-10	Scp-1 Tm shift=-16
Cc1ccc(C(=O)Nc2cccc([N+](=O)[O-])c2)cc1S(=O)(=O)Nc1cccc(C(=O)O)c1	3	-1	0	34	0	.	.
CC1(NC(=O)c2ccc(C#Cc3cccc(F)c3)cn2)COC1	.	.	.	0	.	.	.
O=C(COc1ccc(OCc2ccccc2)cc1)NC1CCOC1=O (stereo not drawn)	85*	1	-1	-2	-2	-19	-19
Cc1ccc(C)c(NC(=O)CSc2ncnc3nc[nH]c23)c1	58*	15	0	1	0	-19	-16
CCOC(=O)/C(CCC[N+](C)(CC)CC)=N\O	99*	17	0	2	-1	-8	-14
